Laboratory results taken from ChEMBL document CHEMBL1122747, “Potential antitumor agents. 42. Structure-activity relationships for acridine-substituted dimethyl phosphoramidate derivatives of 9-anilinoacridine” (J Med Chem, 1984).

How the values were obtained:
[1] = test system: L1210; assay: In vitro test for 50% reduction of cell number (of control) after 70 hr incubation with cultures of murine L1210 leukemia cells; type: functional; conditions: Mus musculus, L1210, 70 h; read-out: ID50 (the source's name)
[2] = test system: P388; assay: In vivo inhibition of P388 in mice for optimal (highest nonacutely toxic) dose (OD); type: functional, Mus musculus
Method in brief: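 F1 (DBA/2J × C57BlJ) mice, 19-21 g, either sex, inoculated with 10^6 P388 leukemia cells on day 0. Drug given ip in 0.1 mL 30% aqueous ethanol on days 1, 5 and 9, as a solution or, at highest doses, as a sonicated suspension. Doses stepped down from a toxic level at 0.67-fold intervals. Groups of six mice; ILS relative to 20-30 controls. OD is the highest nonacutely toxic daily dose.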

[3] = Binding affinity towards poly[d(A-T)] (fluorometric method); type: ADME
Method in brief: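 Log R for binding to poly[d(A-T)] measured fluorometrically, corrected for quenching.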

[4] = Lipophilicity (Rm) (liquid chromatography); type: physicochemical
Method in brief: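 Rm is measured for drug cations at pH 2 by liquid-liquid chromatography on a cellulose support.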

[5] = test system: P388; assay: In vivo tumor cell selectivity (ILSmax values)for percentage increase in life span of treated animals over that of P388 tumor bearing untreated control animals; type: functional, Mus musculus
[6] = test system: P388; assay: Dose of drug needed to provide a percentage increase in life span of tumor-bearing mice in vivo of […]% compared to untreated controls after inoculation of 10e6 P388 leukemia cells; h=ILS of >50% could not be obtained at any dose level; type: functional, organism-based; conditions: Mus musculus
[7] = test system: P388; assay: In vivo dose of drug needed for a percentage increase of 50% in life span of tumor-bearing mice compared to untreated controls after inoculation of 10e6 P388 leukemia cells; type: functional, Mus musculus

SMILES: CNC(=O)c1cccc2c(Nc3ccc(NS(C)(=O)=O)cc3)c3ccccc3nc12
- IC50 [1]: 245 nM
- OD [2]: 150 mg/kg/day
- Log K [3]: 6.22
- Rm [4]: -0.1
- Activity [5]: 41%
- D50 [6]: ILS not obtained

SMILES: COc1cc(NS(C)(=O)=O)ccc1Nc1c2ccccc2nc2cc(Cl)ccc12
- IC50 [1]: 70 nM
- D50 [7]: 5 mg/kg/day
- OD [2]: 20 mg/kg/day
- Log K [3]: 6.06
- Rm [4]: 0.32
- Activity [5]: 232%

SMILES: CNC(=O)c1cccc2c(Nc3ccc(NP(=O)(OC)OC)cc3OC)c3ccccc3nc12
- IC50 [1]: 18 nM
- D50 [7]: 13 mg/kg/day
- OD [2]: 30 mg/kg/day
- Log K [3]: 5.94
- Rm [4]: 0.28

SMILES: COc1cc(NS(C)(=O)=O)ccc1Nc1c2ccccc2nc2cc(Br)ccc12
- IC50 [1]: 50 nM
- D50 [7]: 4 mg/kg/day
- OD [2]: 20 mg/kg/day
- Log K [3]: 6.29
- Rm [4]: 0.34
- Activity [5]: 133%

SMILES: COc1cc(NP(=O)(OC)OC)ccc1Nc1c2ccccc2nc2cc(Cl)ccc12
- IC50 [1]: 12 nM
- D50 [7]: 5.5 mg/kg/day
- OD [2]: 13.3 mg/kg/day
- Log K [3]: 6.4
- Rm [4]: 0.61
- Activity [5]: 91%

SMILES: CS(=O)(=O)Nc1ccc(Nc2c3ccccc3nc3cc(Cl)ccc23)cc1
- IC50 [1]: 50 nM
- D50 [7]: 60 mg/kg/day
- OD [2]: 65 mg/kg/day
- Log K [3]: 6.89
- Rm [4]: 0.14
- Activity [5]: 53%

SMILES: COc1cc(NP(=O)(OC)OC)ccc1Nc1c2ccccc2nc2cc(Br)ccc12
- IC50 [1]: 5 nM
- D50 [7]: 4 mg/kg/day
- OD [2]: 13.3 mg/kg/day
- Log K [3]: 6.44
- Rm [4]: 0.57
- Activity [5]: 83%

SMILES: CS(=O)(=O)Nc1ccc(Nc2c3ccccc3nc3ccccc23)cc1
- IC50 [1]: 35 nM
- D50 [7]: 35 mg/kg/day
- OD [2]: 150 mg/kg/day
- Rm [4]: 0
- Activity [5]: 102%

SMILES: CS(=O)(=O)Nc1ccc(Nc2c3ccccc3nc3cc(N)ccc23)cc1
- IC50 [1]: 10 nM
- D50 [7]: 8 mg/kg/day
- OD [2]: 8.9 mg/kg/day
- Log K [3]: 6.82
- Rm [4]: -0.18
- Activity [5]: 67%

SMILES: COc1cc(NP(=O)(OC)OC)ccc1Nc1c2ccccc2nc2c(C)cccc12
- IC50 [1]: 18 nM
- D50 [7]: 3 mg/kg/day
- OD [2]: 8.9 mg/kg/day
- Log K [3]: 6.16
- Rm [4]: 0.44

SMILES: Cc1ccc2c(Nc3ccc(NS(C)(=O)=O)cc3)c3ccccc3nc2c1
- IC50 [1]: 8 nM
- D50 [7]: 27 mg/kg/day
- OD [2]: 50 mg/kg/day
- Log K [3]: 6.41
- Rm [4]: 0.24
- Activity [5]: 73%

SMILES: COP(=O)(Nc1ccc(Nc2c3ccccc3nc3cc(S(C)(=O)=O)ccc23)cc1)OC
- IC50 [1]: > 1500 nM
- OD [2]: 150 mg/kg/day
- Log K [3]: 5.63
- Rm [4]: -0.14
- D50 [6]: ILS not obtained

SMILES: CNC(=O)c1cccc2c(Nc3ccc(NP(=O)(OC)OC)cc3)c3ccccc3nc12
- IC50 [1]: 97 nM
- D50 [7]: 60 mg/kg/day
- OD [2]: 66 mg/kg/day
- Log K [3]: 6.46
- Rm [4]: 0.18
- Activity [5]: 56%

SMILES: COP(=O)(Nc1ccc(Nc2c3ccccc3nc3cc(C)ccc23)cc1)OC
- IC50 [1]: 7 nM
- D50 [7]: 6 mg/kg/day
- OD [2]: 20 mg/kg/day
- Log K [3]: 6.77
- Rm [4]: 0.49
- Activity [5]: 84%

SMILES: COP(=O)(Nc1ccc(Nc2c3ccccc3nc3cc(Cl)ccc23)cc1)OC
- IC50 [1]: 16 nM
- D50 [7]: 35 mg/kg/day
- OD [2]: 45 mg/kg/day
- Log K [3]: 7
- Rm [4]: 0.46
- Activity [5]: 62%

SMILES: COc1cc(NP(=O)(OC)OC)ccc1Nc1c2ccccc2nc2c(OC)cccc12
- IC50 [1]: 12 nM
- D50 [7]: 6 mg/kg/day
- OD [2]: 9 mg/kg/day
- Log K [3]: 6.09
- Rm [4]: 0.47
- Activity [5]: 76%

SMILES: COc1cc(NS(C)(=O)=O)ccc1Nc1c2ccccc2nc2c(OC)cccc12
- IC50 [1]: 40 nM
- D50 [7]: 8 mg/kg/day
- OD [2]: 30 mg/kg/day
- Log K [3]: 5.94
- Rm [4]: 0.19
- Activity [5]: 139%

SMILES: CNC(=O)c1cccc2c(Nc3ccc(NS(C)(=O)=O)cc3OC)c3ccccc3nc12
- IC50 [1]: 270 nM
- D50 [7]: 8 mg/kg/day
- OD [2]: 30 mg/kg/day
- Log K [3]: 5.54
- Rm [4]: 0.06
- Activity [5]: 127%

SMILES: COc1cc(NS(C)(=O)=O)ccc1Nc1c2ccccc2nc2ccccc12 [AMSACRINE]
- D50 [7]: 3 mg/kg/day
- Log K [3]: 5.57
- Rm [4]: 0.18
- Activity [5]: 58%

SMILES: COP(=O)(Nc1ccc(Nc2c3ccccc3nc3cc(Br)ccc23)cc1)OC
- IC50 [1]: 15 nM
- D50 [7]: 20 mg/kg/day
- OD [2]: 65 mg/kg/day
- Log K [3]: 6.56
- Rm [4]: 0.47
- Activity [5]: 110%

SMILES: COP(=O)(Nc1ccc(Nc2c3ccccc3nc3ccccc23)cc1)OC
- IC50 [1]: 15 nM
- D50 [7]: 15 mg/kg/day
- OD [2]: 45 mg/kg/day
- Log K [3]: 6.26
- Rm [4]: 0.34
- Activity [5]: 107%

SMILES: COP(=O)(Nc1ccc(Nc2c3ccccc3nc3c(C)cccc23)cc1)OC
- IC50 [1]: 9 nM
- D50 [7]: 9 mg/kg/day
- OD [2]: 20 mg/kg/day
- Log K [3]: 6.75
- Rm [4]: 0.46

SMILES: COc1cccc2c(Nc3ccc(NP(=O)(OC)OC)cc3)c3ccccc3nc12
- IC50 [1]: 20 nM
- D50 [7]: 45 mg/kg/day
- OD [2]: 45 mg/kg/day
- Log K [3]: 6.53
- Rm [4]: 0.33
- Activity [5]: 50%

SMILES: COc1cccc2c(Nc3ccc(NS(C)(=O)=O)cc3)c3ccccc3nc12
- IC50 [1]: 45 nM
- D50 [7]: 125 mg/kg/day
- OD [2]: 150 mg/kg/day
- Log K [3]: 6.24
- Rm [4]: 0.01
- Activity [5]: 58%

SMILES: COc1cc(NS(C)(=O)=O)ccc1Nc1c2ccccc2nc2c(C)cccc12
- IC50 [1]: 30 nM
- D50 [7]: 4 mg/kg/day
- OD [2]: 20 mg/kg/day
- Log K [3]: 6.03
- Rm [4]: 0.25
- Activity [5]: 172%

SMILES: COc1cc(NP(=O)(OC)OC)ccc1Nc1c2ccccc2nc2ccccc12
- IC50 [1]: 70 nM
- D50 [7]: 3.5 mg/kg/day
- OD [2]: 8.9 mg/kg/day
- Log K [3]: 5.64
- Rm [4]: 0.47
- Activity [5]: 67%

SMILES: Cc1cccc2c(Nc3ccc(NS(C)(=O)=O)cc3)c3ccccc3nc12
- IC50 [1]: 17 nM
- D50 [7]: 50 mg/kg/day
- OD [2]: 66 mg/kg/day
- Log K [3]: 6.52
- Rm [4]: 0.07
- Activity [5]: 75%

SMILES: COP(=O)(Nc1ccc(Nc2c3ccccc3nc3cc(N)ccc23)cc1)OC
- IC50 [1]: 385 nM
- D50 [7]: 5 mg/kg/day
- OD [2]: 5.9 mg/kg/day
- Log K [3]: 6.9
- Rm [4]: 0.06
- Activity [5]: 58%
